The source made the active and inactive calls. No cut-off for these calls is given here.
What was measured:
[1] = molecular target: T1, Protein Wnt-2 (Homo sapiens) (UniProt P09544); assay: Inhibition of Wnt2 signaling pathway in human A549 cells assessed as inhibition of beta-casein-mediated Tcf/Lef transcriptional activity after 24 hrs by dual luciferase reporter gene assay relative to control; type: cell-based; design: concentration or dose not given beside the values; conditions: concentration not given here
T1 sequence (whole entry): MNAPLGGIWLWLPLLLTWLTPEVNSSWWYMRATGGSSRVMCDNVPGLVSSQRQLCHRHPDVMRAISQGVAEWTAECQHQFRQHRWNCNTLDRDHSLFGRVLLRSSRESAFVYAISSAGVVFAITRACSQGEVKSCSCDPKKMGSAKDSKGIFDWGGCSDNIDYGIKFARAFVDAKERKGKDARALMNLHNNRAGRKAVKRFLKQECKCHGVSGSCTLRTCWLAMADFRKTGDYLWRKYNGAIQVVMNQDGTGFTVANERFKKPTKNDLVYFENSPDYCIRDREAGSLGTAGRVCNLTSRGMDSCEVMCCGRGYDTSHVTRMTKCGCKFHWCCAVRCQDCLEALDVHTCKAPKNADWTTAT
Method in brief: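 A549/Wnt2 cells (4 × 10⁴) transiently co-transfected with 1 lg pSuperTopflash (eight Tcf sites upstream of firefly luciferase) or pSuperFopflash (mutated Tcf sites, negative control) plus 15 ng pRL-TK. Compounds applied at the proliferation IC₅₀, 37 °C, 24 h. Lysed; firefly and Renilla read by dual-luciferase. Firefly/Renilla ratio, triplicates, mean ± SEM, relative to untreated cells.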

A549 [2] = assay: Reduction of beta-casein expression level in cytosolic fraction of human A549 cells expressing Wnt2 by Western blotting; type: functional, cell-based
[3] = Inhibition of […] signaling in human A549 cells assessed as inhibition of cell proliferation at 15% of IC50 concentration after 24 to 48 hrs by MTT assay; type: cell-based
[4] = Inhibition of […] signaling in human A549 cells assessed as inhibition of cell proliferation after 24 hrs by MTT assay; conditions: A549, 24 h
A549 [5] = assay: Reduction of beta-casein expression level in human A549 cells expressing Wnt2 by Western blotting; type: functional, cell-based
A549 [6] = assay: Reduction of beta-casein expression level in nuclear fraction of human A549 cells expressing Wnt2 by Western blotting; type: functional, cell-based
[7] = Inhibition of […] signaling in human H460 cells assessed as inhibition of cell proliferation after 24 hrs by MTT assay; type: cell-based
[8] = molecular target: T1, Protein Wnt-2 (Homo sapiens); assay: Inhibition of Wnt2 signaling pathway in human H460 cells assessed as inhibition of beta-casein-mediated Tcf/Lef transcriptional activity IC50 concentration after 24 hrs by dual luciferase reporter gene assay relative to control; type: cell-based
Method in brief: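 H460/Wnt2 cells transiently co-transfected with SuperTopflash and pRL-TK Renilla control. Compounds given at the A549 proliferation IC₅₀, 37 °C, 24 h. Dual firefly/Renilla luciferase read-out as normalized ratio, triplicates, mean ± SEM, versus untreated cells.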

[9] = Inhibition of […] signaling in human A549 cells assessed as inhibition of cell proliferation at 30% of IC50 concentration after 24 to 48 hrs by MTT assay; type: cell-based
[10] = Inhibition of […] signaling in human A549 cells assessed as inhibition of cell proliferation after 24 to 48 hrs by MTT assay; type: cell-based
Method in brief: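 MTS proliferation assay in A549/Wnt2 cells. Cells seeded at 5 × 10³ per well and left about 24 h to attach. Compounds added at various concentrations; growth read at 24 and 48 h after treatment. MTS reagent for 30 min at 37 °C in CO₂, then absorbance at 490 nm.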

Compound | inhibition [1] [%] | Activity (A549 [2]) | inhibition [3] | IC50 [4] [nM] | Activity (A549 [5]) | Activity (A549 [6]) | inhibition [7] | inhibition [8] [%] | inhibition [9] | inhibition [10]
CN(C)CCOc1nc2ccccc2nc1C#Cc1ccccc1 | 30 | Active | Active | 758 | Active | Active | Active |  |  | 
CCN(CC)CCOc1nc2cc(NC(=O)N(C)Cc3ccc(F)cc3)ccc2nc1C#Cc1ccc(N(C)C)cc1 | > 80 | Active | Active | 7900 | Active | Active | Active |  |  | 
CN1CCC[C@H]1COc1nc2ccc(N)cc2nc1C#Cc1ccccc1 | > 80 | Active | Active | 3800 | Active | Active | Active | > 80 |  | 
COc1nc2ccc(NC(=O)Nc3ccc(C(C)(C)C)cc3)cc2nc1NCCN1CCCCC1 | 30 | Active | Active | 5010 | Active | Active | Active |  | Active | 
Cc1ccc(C#Cc2nc3ccccc3nc2OCCN2CCCC2)cc1 |  | Active | Active | 1320 | Active | Active | Active |  |  | 
Cc1ccc(C#Cc2nc3ccc(NC(=O)N4CCN(c5ccccn5)CC4)cc3nc2OCCN2CCCC2)cc1 | 30 | Active | Active | 4760 | Active | Active | Active |  |  | Dose-dependent effect
CN(C)c1ccc(C#Cc2nc3cc(F)ccc3nc2OCCCN2CCCCC2)cc1 | 30 | Active | Active | 3770 | Active | Active | Active |  |  | 
Cc1cccc(C#Cc2nc3ccccc3nc2OCCCN2CCCCC2)c1 | 30 | Active | Active | 1610 | Active | Active | Active |  |  | 
CCN(CC)CCOc1nc2cc(NC(=O)c3ccc(C)cc3)ccc2nc1C#Cc1ccc(OC)cc1C |  | Active | Active | 1780 | Active | Active | Active |  |  | 
COc1c(C[C@@H](C)OC(=O)Oc2ccc(O)cc2)c2c3c(C[C@@H](C)OC(=O)c4ccccc4)c(OC)c(=O)c4c(O)cc(OC)c(c5c(OC)cc(O)c(c1=O)c52)c43 [CALPHOSTIN C] |  |  |  | 3200 |  |  |  |  |  | 
COc1cccc2nc(OCCN3CCCC3)c(C#Cc3ccccc3)nc12 |  | Active | Active | 1890 | Active | Active | Active |  |  | Dose-dependent effect
COc1ccc(C#Cc2nc3cc(F)ccc3nc2OCCOCCN(C)C)cc1 | > 80 | Active | Active | 2340 | Active | Active | Active | > 80 | Active | 
Cc1ccc2nc(OCCC3CCCN3C)c(C#Cc3ccccc3)nc2c1 (stereo not given) | 30 | Active | Active | 905 | Active | Active | Active |  |  | Dose-dependent effect
COc1cccc(C#Cc2nc3ccc(NC(=O)c4ccc(F)cc4)cc3nc2OC2CCN(C)CC2)c1 |  | Active | Active | 3540 | Active | Active | Active |  |  | 
